Measurements from ChEMBL document CHEMBL1122293, “Synthesis, evaluation of chemical reactivity, and murine antineoplastic activity of 2-hydroxy-5-(3,4-dichlorophenyl)-6,7-bis(hydroxymethyl)-2,3-dihydro-1H- pyrrolizine bis(2-propylcarbamate) and 2-acyloxy derivatives as potential water-soluble prodrugs” (J Med Chem, 1983).
Converted amounts (≈) assume the structure as drawn.

Tests used:
[1] = system: P388; assay: Median survival time of test animals compared to controls at 50 mg/kg (ip) against P388 Lymphocytic Leukemia in mice; type: functional, Mus musculus
Procedure, shortened: (§1)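 P388 leukemia cells were inoculated ip into male CDF1 mice. Treatment began 24 h later, given ip as five daily doses, either as a Klucel (hydroxypropylcellulose) suspension or as an aqueous solution. Acute toxicity was assessed on day 5 and results were read on day 30. The value is median survival of treated versus control mice, as % T/C.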

[2] = system: P388; assay: Weight difference at 5 mg/kg (ip)against P388 Lymphocytic Leukemia in mice; type: functional, Mus musculus
Procedure, shortened: (§2)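 Male CDF1 mice inoculated ip with P388 leukemia cells. Nine daily ip doses beginning 24 h later, as suspensions in Klucel or water. Acute toxicity evaluated day 5. Weight difference reported as treated minus control (g).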

[3] = system: P388; assay: Weight difference at 10 mg/kg (ip)against P388 Lymphocytic Leukemia in mice; type: functional, Mus musculus; procedure, shortened: as §2
[4] = system: P388; assay: Median survival time of test animals compared to controls at 100 mg/kg (ip) against P388 Lymphocytic Leukemia in mice; type: functional, Mus musculus; procedure, shortened: as §1
[5] = Water solubility of the compound; type: ADME; conditions: read-out: S
Procedure, shortened: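 Excess bis(carbamate) (30-60 mg) in 2 mL distilled water, vortexed 10 min, filtered through Teflon wool and diluted. UV absorbance read at 291 nm. Concentration from a linear Beer's law calibration made with a salt standard (r = 0.998).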

[6] = system: P388; assay: Weight difference at 40 mg/kg (ip)against P388 Lymphocytic Leukemia in mice; type: functional, Mus musculus; procedure, shortened: as §2
[7] = system: P388; assay: Weight difference at 20 mg/kg (ip)against P388 Lymphocytic Leukemia in mice; type: functional, Mus musculus; procedure, shortened: as §2
[8] = system: P388; assay: Log of the tumor cell population at the end of treatment at 50 mg/kg (ip) against P388 Lymphocytic Leukemia in mice; type: functional, Mus musculus
[9] = system: P388; assay: Median survival time of test animals compared to controls at 40 mg/kg (ip) against P388 Lymphocytic Leukemia in mice; type: functional, Mus musculus
Procedure, shortened: (§3)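 P388 leukemia cells were given ip to male CDF1 mice. Dosing started 24 h later: nine daily ip doses given as suspensions in Klucel (hydroxypropylcellulose) or in water. Toxicity day was day 5 and evaluation was on day 30. The value is % T/C of median survival time against untreated controls, with a parallel positive-control arm.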

[10] = system: P388; assay: Log of the tumor cell population at the end of treatment at 25 mg/kg (ip) against P388 Lymphocytic Leukemia in mice; type: functional, Mus musculus
[11] = system: P388; assay: Median survival time of test animals compared to controls at 5 mg/kg (ip) against P388 Lymphocytic Leukemia in mice; type: functional, Mus musculus; procedure, shortened: as §3
[12] = system: P388; assay: Log of the tumor cell population at the end of treatment at 20 mg/kg (ip) against P388 Lymphocytic Leukemia in mice; type: functional, Mus musculus
[13] = system: P388; assay: Weight difference at 50 mg/kg (ip)against P388 Lymphocytic Leukemia in mice; type: functional, Mus musculus
Procedure, shortened: (§4)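 Male CDF1 mice given 6×10^6 leukemia cells ip. Five daily ip doses beginning 24 h later, as Klucel suspension or aqueous solution. Acute toxicity on day 5; survival assessed on day 30. Weight difference reported as treated minus control (g).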

[14] = system: P388; assay: Median survival time of test animals compared to controls at 6.25 mg/kg (ip) against P388 Lymphocytic Leukemia in mice; type: functional, Mus musculus; procedure, shortened: as §1
[15] = system: P388; assay: Log of the tumor cell population at the end of treatment at 10 mg/kg (ip) against P388 Lymphocytic Leukemia in mice; type: functional, Mus musculus
[16] = Half life was determined
[17] = system: P388; assay: Log of the tumor cell population at the end of treatment at 100 mg/kg (ip) against P388 Lymphocytic Leukemia in mice; type: functional, Mus musculus
[18] = system: P388; assay: Median survival time of test animals compared to controls at 80 mg/kg (ip) against P388 Lymphocytic Leukemia in mice; type: functional, Mus musculus; procedure, shortened: as §3
[19] = system: P388; assay: Weight difference at 6.25 mg/kg (ip)against P388 Lymphocytic Leukemia in mice; type: functional, Mus musculus; procedure, shortened: as §4
[20] = system: P388; assay: Log of the tumor cell population at the end of treatment at 6.25 mg/kg (ip) against P388 Lymphocytic Leukemia in mice; type: functional, Mus musculus
[21] = system: P388; assay: Log of the tumor cell population at the end of treatment at 80 mg/kg (ip) against P388 Lymphocytic Leukemia in mice; type: functional, Mus musculus
[22] = system: P388; assay: Log of the tumor cell population at the end of treatment at 40 mg/kg (ip) against P388 Lymphocytic Leukemia in mice; type: functional, Mus musculus
[23] = system: P388; assay: Median survival time of test animals compared to controls at 12.5 mg/kg (ip) against P388 Lymphocytic Leukemia in mice; type: functional, Mus musculus
Procedure, shortened: (§5)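 P388 leukemia cells inoculated ip into male CDF1 mice; ip treatment started 24 h later, five daily doses, as Klucel (hydroxypropylcellulose) suspension or aqueous solution. Acute toxicity on day 5. Day-30 median survival of treated versus control mice expressed as % T/C. Weight difference is treated minus control, in grams.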

[24] = system: P388; assay: Weight difference at 100 mg/kg (ip)against P388 Lymphocytic Leukemia in mice; type: functional, Mus musculus; procedure, shortened: as §4
[25] = system: P388; assay: Median survival time of test animals compared to controls at 25 mg/kg (ip) against P388 Lymphocytic Leukemia in mice; type: functional, Mus musculus; procedure, shortened: as §1
[26] = system: P388; assay: Weight difference at 12.5 mg/kg (ip)against P388 Lymphocytic Leukemia in mice; type: functional, Mus musculus; procedure, shortened: as §5
[27] = system: P388; assay: Weight difference at 25 mg/kg (ip)against P388 Lymphocytic Leukemia in mice; type: functional, Mus musculus; procedure, shortened: as §4
[28] = system: P388; assay: Median survival time of test animals compared to controls at 10 mg/kg (ip) against P388 Lymphocytic Leukemia in mice; type: functional, Mus musculus; procedure, shortened: as §3
[29] = system: P388; assay: Median survival time of test animals compared to controls at 20 mg/kg (ip) against P388 Lymphocytic Leukemia in mice; type: functional, Mus musculus; procedure, shortened: as §3
[30] = system: P388; assay: Median survival time of test animals compared to controls at 2.5 mg/kg (ip) against P388 Lymphocytic Leukemia in mice; type: functional, Mus musculus
Procedure, shortened: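 P388 leukemia cells given ip to male CDF1 mice; ip dosing began 24 h later, nine daily doses, as suspensions in Klucel (hydroxypropylcellulose) or water. Acute toxicity checked on day 5. Survival read on day 30 as median survival time of treated versus control mice (% T/C). Weight difference is treated minus control, in grams.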

[31] = system: P388; assay: Weight difference at 2.5 mg/kg (ip)against P388 Lymphocytic Leukemia in mice; type: functional, Mus musculus; procedure, shortened: as §2
[32] = system: P388; assay: Log of the tumor cell population at the end of treatment at 12.5 mg/kg (ip) against P388 Lymphocytic Leukemia in mice; type: functional, Mus musculus
[33] = system: P388; assay: Weight difference at 80 mg/kg (ip)against P388 Lymphocytic Leukemia in mice; type: functional, Mus musculus; procedure, shortened: as §2
[34] = system: P388; assay: Log of the tumor cell population at the end of treatment at 5 mg/kg (ip) against P388 Lymphocytic Leukemia in mice; type: functional, Mus musculus

CC(C)NC(=O)OCc1c(COC(=O)NC(C)C)c(-c2ccc(Cl)c(Cl)c2)n2c1CCC2
T/C [1]: 205% | Weight change [2]: -0.8 g | Weight change [3]: -0.7 g | T/C [4]: 110% | solubility [5]: 0.00126 mM (≈ 0.608 µg/mL) | Weight change [6]: -2.6 g | Weight change [7]: -1.8 g | Log cell kill [8]: 5.25 | T/C [9]: 155% | Log cell kill [10]: 3.16 | T/C [11]: 127% | Log cell kill [12]: -1.41 | Weight change [13]: -5.3 g | T/C [14]: 164% | Log cell kill [15]: -1.44 | half-life [16]: 13 min | Log cell kill [17]: -1.4 | T/C [18]: 126% | Weight change [19]: -2.8 g | Log cell kill [20]: 2.01 | Log cell kill [21]: -1.64 | Log cell kill [22]: -1.25 | T/C [23]: 160% | Weight change [24]: -5.6 g | T/C [25]: 179% | Weight change [26]: -3.4 g | Weight change [27]: -3.9 g | T/C [28]: 141% | T/C [29]: 144% | Log cell kill [30]: -1.52 | T/C [30]: 135% | Weight change [31]: -0.5 g | Log cell kill [32]: 1.7 | Weight change [33]: -4 g | Log cell kill [34]: -1.63

CC(C)NC(=O)OCc1c(COC(=O)NC(C)C)c(-c2ccc(Cl)c(Cl)c2)n2c1CC(OC(=O)CCC(=O)[O-])C2.[K+] (configuration not stated)
solubility [5]: 38.8 mM | half-life [16]: 92 min
